Experimental data published in ChEMBL document CHEMBL1143122, “Novel analogs of D-e-MAPP and B13. Part 1: synthesis and evaluation as potential anticancer agents” (Bioorg Med Chem, 2008).

Columns and labels:
LOX IMVI = assay: Antiproliferative activity against human LOXIMVI cells after 48 hrs; assay type: functional
In short: (§1)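 NCI 60-cell screen. Cells were grown in RPMI 1640 with 5% FBS and 2 mM L-glutamine, then plated at 5,000–40,000 cells/well according to doubling time and preincubated for 24 h at 37 °C in 5% CO2. Compounds were dissolved in DMSO at 400× the top final concentration and tested at five 10-fold dilutions from 10−4 to 10−8 M for 48 h. Growth was read spectrophotometrically; GI50 is 50% net protein reduction.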

M14 = assay: Antiproliferative activity against human M14 cells after 48 hrs; assay type: functional; conditions: M14, 48 h; in short: as §1
SK-MEL-2 = assay: Antiproliferative activity against human SKMEL2 cells after 48 hrs; assay type: functional; conditions: SK-MEL-2, 48 h; in short: as §1
UACC-257 = assay: Antiproliferative activity against human UACC257 cells after 48 hrs; assay type: functional; conditions: UACC-257, 48 h
In short: (§2)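 NCI 60-cell-line screen. Lines grown in RPMI 1640 with 5% fetal bovine serum and 2 mM L-glutamine, plated at 5,000–40,000 cells/well according to doubling time, left 24 h at 37 °C in 5% CO2. Drug stocks in DMSO at 400-fold the top final concentration. Five 10-fold dilutions, 10−4 to 10−8 M, incubated 48 h. Growth read spectrophotometrically as net protein; GI50 taken as 50% reduction.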

UACC-62 = assay: Antiproliferative activity against human UACC62 cells after 48 hrs; assay type: functional; conditions: UACC-62, 48 h; in short: as §2
OVCAR-3 = assay: Antiproliferative activity against human OVCAR-3 cells after 48 hrs; assay type: functional; conditions: OVCAR-3, 48 h; in short: as §1
SK-OV-3 = assay: Antiproliferative activity against human SKOV3 cells after 48 hrs; assay type: functional; conditions: SK-OV-3, 48 h; in short: as §1
A498 = assay: Antiproliferative activity against human A498 cells after 48 hrs; assay type: functional; conditions: A498, 48 h; in short: as §1
CAKI-1 = assay: Antiproliferative activity against human CAKI1 cells after 48 hrs; assay type: functional; conditions: CAKI-1, 48 h; in short: as §1
RXF 393 = assay: Antiproliferative activity against human RXF393 cells after 48 hrs; assay type: functional; conditions: RXF 393, 48 h; in short: as §1
SN12C = assay: Antiproliferative activity against human SN12C cells after 48 hrs; assay type: functional; in short: as §1
TK-10 = assay: Antiproliferative activity against human TK10 cells after 48 hrs; assay type: functional; conditions: TK-10, 48 h; in short: as §2
PC-3 = assay: Antiproliferative activity against human PC3 cells after 48 hrs; assay type: functional; conditions: PC-3, 48 h; in short: as §1
DU-145 = assay: Antiproliferative activity against human DU145 cells after 48 hrs; assay type: functional; conditions: DU-145, 48 h; in short: as §1
MDA-MB-435 = assay: Antiproliferative activity against human MDA-MB-435 cells after 48 hrs; assay type: functional; conditions: Homo sapiens, MDA-MB-435, 48 h; in short: as §1
T47D = assay: Antiproliferative activity against human T47D cells after 48 hrs; assay type: functional; in short: as §2
HOP-62 = assay: Antiproliferative activity against human HOP62 cells after 48 hrs; assay type: functional; conditions: HOP-62, 48 h; in short: as §1
NCI-H226 = assay: Antiproliferative activity against human NCI-H226 cells after 48 hrs; assay type: functional; conditions: NCI-H226, 48 h; in short: as §1
NCI-H322M = assay: Antiproliferative activity against human NCI-H322M cells after 48 hrs; assay type: functional; in short: as §1
NCI-H522 = assay: Antiproliferative activity against human NCI-H522 cells after 48 hrs; assay type: functional; conditions: NCI-H522, 48 h; in short: as §1
HCC 2998 = assay: Antiproliferative activity against human HCC2998 cells after 48 hrs; assay type: functional; conditions: HCC 2998, 48 h; in short: as §1
HCT-116 = assay: Antiproliferative activity against human HCT116 cells after 48 hrs; assay type: functional; conditions: HCT-116, 48 h; in short: as §1
HCT-15 = assay: Antiproliferative activity against human HCT15 cells after 48 hrs; assay type: functional; conditions: Homo sapiens, HCT-15, 48 h; in short: as §1
HT-29 = assay: Antiproliferative activity against human HT29 cells after 48 hrs; assay type: functional; conditions: HT-29, 48 h; in short: as §1
KM12 = assay: Antiproliferative activity against human KM12 cells after 48 hrs; assay type: functional; conditions: Homo sapiens, KM12, 48 h; in short: as §1
SW-620 = assay: Antiproliferative activity against human SW620 cells after 48 hrs; assay type: functional; conditions: SW-620, 48 h; in short: as §2
SF-295 = assay: Antiproliferative activity against human SF295 cells after 48 hrs; assay type: functional; conditions: SF-295, 48 h; in short: as §1
SNB-19 = assay: Antiproliferative activity against human SNB19 cells after 48 hrs; assay type: functional; conditions: SNB-19, 48 h; in short: as §1
MCF7 = assay: Antiproliferative activity against human MCF7 cells after 48 hrs; assay type: functional, cell-based; conditions: MCF7, 48 h
CCRF-CEM = assay: Antiproliferative activity against human CCRF-CEM cells after 48 hrs; assay type: functional; in short: as §1
RPMI-8226 = assay: Antiproliferative activity against human RPMI8226 cells after 48 hrs; assay type: functional; conditions: RPMI-8226, 48 h; in short: as §1
A549 = assay: Antiproliferative activity against human A549 cells after 48 hrs; assay type: functional; conditions: A549, 48 h; in short: as §1
[1] = read-out: Log LC50 (the source's name) (converted)

CCCCCCCCCCCCCCN[C@H](CO)[C@H](O)c1ccccc1
GI50 (LOX IMVI): 1780 nM
LC50 (LOX IMVI): 5.75 µM
TGI (LOX IMVI; read-out: Log TGI (converted)): 3.16 µM
GI50 (M14): 1860 nM
LC50 (M14): 5.89 µM
TGI (M14; read-out: Log TGI (converted)): 3.31 µM
GI50 (SK-MEL-2): 2140 nM
LC50 (SK-MEL-2): > 100 µM
TGI (SK-MEL-2; read-out: Log TGI (converted)): 4.79 µM
GI50 (UACC-257): 1700 nM
CC50 (UACC-257; [1]): 7.24 µM
TGI (UACC-257; read-out: Log TGI (converted)): 3.47 µM
GI50 (UACC-62): 1820 nM
LC50 (UACC-62): 7.59 µM
TGI (UACC-62; read-out: Log TGI (converted)): 3.72 µM
GI50 (OVCAR-3): 1910 nM
TGI (OVCAR-3; read-out: Log TGI (converted)): 4.07 µM
GI50 (SK-OV-3): 6.76 µM
CC50 (SK-OV-3; [1]): 79.4 µM
TGI (SK-OV-3; read-out: Log TGI (converted)): 24.5 µM
GI50 (A498): 18.2 µM
CC50 (A498; [1]): > 100 µM
TGI (A498; read-out: Log TGI (converted)): 42.7 µM
GI50 (CAKI-1): 1660 nM
CC50 (CAKI-1; [1]): 7.76 µM
TGI (CAKI-1; read-out: Log TGI (converted)): 3.55 µM
GI50 (RXF 393): 1150 nM
CC50 (RXF 393; [1]): 5.13 µM
TGI (RXF 393; read-out: Log TGI (converted)): 2450 nM
GI50 (SN12C): 1740 nM
LC50 (50% net cell kill) (SN12C): 6.46 µM
TGI (SN12C; read-out: Log TGI (converted)): 3.31 µM
GI50 (TK-10): 2000 nM
CC50 (TK-10; [1]): 13.8 µM
TGI (TK-10; read-out: Log TGI (converted)): 4.68 µM
GI50 (PC-3): 1580 nM
LC50 (PC-3): 5.5 µM
TGI (PC-3; read-out: Log TGI (converted)): 2950 nM
GI50 (DU-145): 1660 nM
CC50 (DU-145; [1]): 6.17 µM
TGI (DU-145; read-out: Log TGI (converted)): 3.16 µM
GI50 (MDA-MB-435): 1780 nM
LC50 (MDA-MB-435): 5.62 µM
TGI (MDA-MB-435; read-out: Log TGI (converted)): 3.16 µM
GI50 (T47D): 1910 nM
TGI (T47D; read-out: Log TGI (converted)): 3.63 µM
GI50 (HOP-62): 1480 nM
CC50 (HOP-62; [1]): 5.37 µM
TGI (HOP-62; read-out: Log TGI (converted)): 2820 nM
GI50 (NCI-H226): 3.24 µM
CC50 (NCI-H226; [1]): > 100 µM
TGI (NCI-H226; read-out: Log TGI (converted)): 11.7 µM
GI50 (NCI-H322M): 2140 nM
CC50 (NCI-H322M; [1]): 7.24 µM
TGI (NCI-H322M; read-out: Log TGI (converted)): 3.89 µM
GI50 (NCI-H522): 2000 nM
TGI (NCI-H522; read-out: Log TGI (converted)): 3.8 µM
GI50 (HCC 2998): 1660 nM
CC50 (HCC 2998; [1]): 5.62 µM
TGI (HCC 2998; read-out: Log TGI (converted)): 3.09 µM
GI50 (HCT-116): 1740 nM
LC50 (HCT-116): 5.62 µM
TGI (HCT-116; read-out: Log TGI (converted)): 3.16 µM
GI50 (HCT-15): 1910 nM
LC50 (HCT-15): 6.03 µM
TGI (HCT-15; read-out: Log TGI (converted)): 3.39 µM
GI50 (HT-29): 1700 nM
LC50 (HT-29): 5.62 µM
TGI (HT-29; read-out: Log TGI (converted)): 3.09 µM
GI50 (KM12): 1860 nM
CC50 (KM12; [1]): 5.89 µM
TGI (KM12; read-out: Log TGI (converted)): 3.31 µM
GI50 (SW-620): 2400 nM
LC50 (concentration killing 50% of cells) (SW-620): > 100 µM
GI50 (SF-295): 1860 nM
LC50 (SF-295): 6.76 µM
TGI (SF-295; read-out: Log TGI (converted)): 3.55 µM
GI50 (SNB-19): 1780 nM
TGI (SNB-19; read-out: Log TGI (converted)): 3.24 µM
GI50 (MCF7): 1820 nM
TGI (MCF7; read-out: Log TGI (converted)): 3.31 µM
GI50 (CCRF-CEM): 1580 nM
CC50 (CCRF-CEM; [1]): 7.94 µM
TGI (CCRF-CEM; read-out: Log TGI (converted)): 3.55 µM
GI50 (RPMI-8226): 1660 nM
CC50 (RPMI-8226; [1]): 7.76 µM
TGI (RPMI-8226; read-out: Log TGI (converted)): 3.63 µM
GI50 (A549): 1700 nM
CC50 (A549; [1]): 6.03 µM
TGI (A549; read-out: Log TGI (converted)): 3.24 µM
